Experimental data reported in ChEMBL document CHEMBL1145545, “Discovery of a novel A2B adenosine receptor antagonist as a clinical candidate for chronic inflammatory airway diseases” (J Med Chem, 2008).

How the values were obtained:
Homo sapiens [1] = species: Homo sapiens; experiment: Selectivity for human recombinant adenosine A2B receptor over human recombinant adenosine A1 receptor
Adenosine receptor A2b = target: T1, Adenosine receptor A2b (Homo sapiens, UniProt P29275); experiment: Displacement of [3H]ZM-241385 from human recombinant adenosine A2B receptor expressed in HEK293 cells; assay type: cell-based
T1 sequence (P29275 whole entry): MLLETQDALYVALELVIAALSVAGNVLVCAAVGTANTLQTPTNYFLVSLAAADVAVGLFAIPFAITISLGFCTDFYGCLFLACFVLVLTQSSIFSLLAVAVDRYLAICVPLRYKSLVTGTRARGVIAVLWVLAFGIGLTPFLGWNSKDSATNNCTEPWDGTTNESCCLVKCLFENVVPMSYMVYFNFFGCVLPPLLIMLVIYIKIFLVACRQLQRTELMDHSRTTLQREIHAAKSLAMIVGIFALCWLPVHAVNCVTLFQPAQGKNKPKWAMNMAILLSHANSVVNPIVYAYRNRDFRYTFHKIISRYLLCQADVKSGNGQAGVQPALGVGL
Summary of the method: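 Membranes from HEK293 cells stably expressing human A2B receptor; competition with 10 nM radioligand, 50 µg membrane protein, in 50 mM Tris/1 mM EDTA with 1 U/mL adenosine deaminase, 25 °C for 90 min with gentle agitation; filtration, four ice-cold Tris/MgCl2 washes. Nonspecific binding defined with 10 µM unlabelled ligand; Ki calculated.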

Adenosine receptor A1 = target: T2, Adenosine receptor A1 (Homo sapiens, UniProt P30542); experiment: Displacement of [3H]CPX from human recombinant adenosine A1 receptor expressed in CHO cells; assay type: cell-based
T2 sequence (P30542 whole entry): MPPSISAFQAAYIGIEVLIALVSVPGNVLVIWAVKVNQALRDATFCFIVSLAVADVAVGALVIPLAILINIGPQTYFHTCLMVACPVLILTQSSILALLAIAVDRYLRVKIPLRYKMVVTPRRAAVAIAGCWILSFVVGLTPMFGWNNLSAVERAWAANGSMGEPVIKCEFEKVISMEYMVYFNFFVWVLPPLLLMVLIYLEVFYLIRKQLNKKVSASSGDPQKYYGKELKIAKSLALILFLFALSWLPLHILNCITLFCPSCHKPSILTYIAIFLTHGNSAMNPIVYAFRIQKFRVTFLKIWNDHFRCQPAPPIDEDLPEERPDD
Summary of the method: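 CHO cell membranes stably expressing human A1 receptor; 0.5 nM [3H]CPX competed with test compound in 50 mM Tris/1 mM EDTA plus 1 U/mL adenosine deaminase, 25 °C, 90 min, gentle agitation; filtration and four ice-cold Tris/MgCl2 washes. Nonspecific binding defined with 1 µM CPX; Ki values derived.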

Adenosine receptor A2a = Adenosine receptor A2a (Homo sapiens, UniProt P29274); experiment: Displacement of [3H]ZM-241385 from human recombinant adenosine A2A receptor expressed in HEK293 cells; assay type: cell-based
Summary of the method: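 Membranes from HEK293 cells stably expressing human A2A receptor; 2 nM radioligand competed in 50 mM Tris/1 mM EDTA with 1 U/mL adenosine deaminase for 90 min at 25 °C with agitation; filtration, four ice-cold Tris/MgCl2 washes. Nonspecific binding defined with 1 µM unlabelled ligand; Ki computed.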

Adenosine receptor A3 = target: T3, Adenosine receptor A3 (Homo sapiens, UniProt P0DMS8); experiment: Displacement of [125I]ABMECA from human recombinant adenosine A3 receptor expressed in CHO cells; assay type: cell-based
T3 sequence (P0DMS8 whole entry): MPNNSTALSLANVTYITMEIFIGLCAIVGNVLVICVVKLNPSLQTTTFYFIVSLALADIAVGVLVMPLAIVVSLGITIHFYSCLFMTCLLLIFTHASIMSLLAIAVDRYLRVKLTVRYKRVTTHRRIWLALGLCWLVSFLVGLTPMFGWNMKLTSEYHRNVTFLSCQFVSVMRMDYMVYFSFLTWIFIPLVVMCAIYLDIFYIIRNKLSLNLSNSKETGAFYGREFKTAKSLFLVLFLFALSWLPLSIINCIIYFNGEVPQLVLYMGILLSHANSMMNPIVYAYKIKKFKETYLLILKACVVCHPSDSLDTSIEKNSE
Summary of the method: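 Human A3 receptor stably expressed in CHO cells; membranes incubated with 0.1 nM 125I-AB-MECA and test compound in 50 mM Tris, 1 mM EDTA, 10 mM MgCl2 plus 1 U/mL adenosine deaminase, 25 °C, 90 min; filtration, four ice-cold washes. Nonspecific binding defined with 1 µM IB-MECA; Ki determined.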

Homo sapiens [2] = species: Homo sapiens; experiment: Selectivity for human recombinant adenosine A2B receptor over human recombinant adenosine A2A receptor
Homo sapiens [3] = species: Homo sapiens; experiment: Selectivity for human recombinant adenosine A2B receptor over human recombinant adenosine A3 receptor

Sequence of Adenosine receptor A2a (P29274 whole entry): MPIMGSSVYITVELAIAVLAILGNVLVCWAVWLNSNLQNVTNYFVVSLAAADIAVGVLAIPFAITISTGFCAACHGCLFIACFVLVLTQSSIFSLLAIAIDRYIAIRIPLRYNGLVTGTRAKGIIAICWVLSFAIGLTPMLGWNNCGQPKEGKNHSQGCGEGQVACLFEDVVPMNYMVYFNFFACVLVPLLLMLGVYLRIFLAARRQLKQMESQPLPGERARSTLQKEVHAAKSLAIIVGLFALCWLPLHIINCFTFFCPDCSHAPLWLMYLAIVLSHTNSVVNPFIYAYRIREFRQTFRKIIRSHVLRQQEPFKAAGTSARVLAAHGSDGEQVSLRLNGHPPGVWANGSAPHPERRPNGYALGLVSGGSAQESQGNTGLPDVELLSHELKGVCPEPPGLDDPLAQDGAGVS

Ratio Ki (Homo sapiens [1]) | Ki (Adenosine receptor A2b) [nM] | Ki (Adenosine receptor A1) [nM] | Ki (Adenosine receptor A2a) [nM] | Ki (Adenosine receptor A3) [nM] | Ratio Ki (Homo sapiens [2]) | Ratio Ki (Homo sapiens [3]) | SMILES
26 | 7 | 185 | 73 | 35 | 10 | 5 | Cn1c(=O)n(CC2CC2)c(=O)c2[nH]c(-c3cnn(Cc4cccc(F)c4)c3)nc21
2 | 506 | 1120 | 1950 |  | 4 |  | CCCn1c(=O)c2[nH]c(-c3cnn(Cc4ccc[n+]([O-])c4)c3)nc2n(CC)c1=O
13 | 30 | 416 | 247 |  | 8 |  | CCCCn1c(=O)c2[nH]c(-c3cnn(Cc4ccccc4)c3)nc2n(C)c1=O
130 | 2 | 260 | 73 | 92 | 36 | 46 | CCn1c(=O)c2[nH]c(-c3cnn(Cc4ccccc4)c3)nc2n(C)c1=O
76 |  |  |  |  | 58 | 91 | CCn1c(=O)c2nc(-c3cnn(Cc4cccc(F)c4)c3)[nH]c2n(CC)c1=O
11 | 27 | 314 | 181 |  | 6 |  | CCn1c(=O)n(CC2CC2)c(=O)c2[nH]c(-c3cnn(Cc4ccccc4)c3)nc21
45 | 6 | 274 | 234 | 262 | 39 | 43 | CCn1c(=O)c2[nH]c(-c3cnn(Cc4cccc(C(F)(F)F)c4)c3)nc2n(C)c1=O
34 | 35 | 1200 | 2500 | 950 | 71 | 27 | CCCn1c(=O)c2[nH]c(-c3cnn(Cc4cccc(F)c4)c3)nc2n(CC)c1=O
23 | 22 | 522 | 312 |  | 14 |  | CCCn1c(=O)c2[nH]c(-c3cnn(Cc4cccnc4)c3)nc2n(CC)c1=O
9 | 46 | 410 | 411 |  | 9 |  | CCCn1c(=O)c2[nH]c(-c3cnn(Cc4ccccn4)c3)nc2n(CC)c1=O
57 | 11 | 631 | 1090 | 250 | 99 | 23 | CCn1c(=O)n(CC(C)C)c(=O)c2[nH]c(-c3cnn(Cc4cccc(C(F)(F)F)c4)c3)nc21
31 | 14 | 441 | 450 | 408 | 32 | 29 | CCCn1c(=O)c2[nH]c(-c3cnn(Cc4cccc(C(F)(F)F)c4)c3)nc2n(C)c1=O
56 | 16 | 910 | 3780 | 413 | 236 | 25 | CCCn1c(=O)c2[nH]c(-c3cnn(Cc4nc(-c5ccc(Cl)cc5)no4)c3)nc2n(CC)c1=O
87 | 25 | 2190 | 2370 | 3810 | 94 | 152 | CCCn1c(=O)c2[nH]c(-c3cnn(Cc4cc(-c5ccc(C(F)(F)F)cc5)on4)c3)nc2n(CC)c1=O
2 | 141 | 348 | 1220 |  | 9 |  | CCn1c(=O)n(CC(C)C)c(=O)c2[nH]c(-c3cn[nH]c3)nc21
11 | 26 | 305 | 217 |  | 8 |  | CCCCn1c(=O)c2[nH]c(-c3cnn(Cc4cccc(F)c4)c3)nc2n(C)c1=O
14 | 11 | 154 | 149 | 91 | 13 | 8 | Cn1c(=O)n(CC2CC2)c(=O)c2[nH]c(-c3cnn(Cc4ccccc4)c3)nc21

Ratio Ki (Homo sapiens [1]) | Ki (Adenosine receptor A2b) [nM] | Ki (Adenosine receptor A1) [nM] | Ki (Adenosine receptor A2a) [nM] | Ki (Adenosine receptor A3) [nM] | Ratio Ki (Homo sapiens [2]) | Ratio Ki (Homo sapiens [3]) | SMILES
9 | 42 | 376 | 1390 |  | 33 |  | CC(C)Cn1c(=O)c2[nH]c(-c3cn[nH]c3)nc2n(C)c1=O
47 | 31 | 1480 | 3850 | 324 | 124 | 10 | CCn1c(=O)n(CC(C)C)c(=O)c2[nH]c(-c3cnn(Cc4cccc(F)c4)c3)nc21
22 | 13 | 290 | 139 | 95 | 10 | 7 | CCCn1c(=O)c2[nH]c(-c3cnn(Cc4cccc(F)c4)c3)nc2n(C)c1=O
17 |  |  |  |  | 7 |  | Cn1c(=O)c2[nH]c(-c3cnn(Cc4cccc(F)c4)c3)nc2n(C)c1=O
12 |  |  |  |  | 28 | 10 | CCCn1c(=O)c2[nH]c(-c3cnn(Cc4cccc(C(F)(F)F)c4)c3)nc2n(CCC)c1=O
8 | 21 | 167 | 312 | 160 | 15 | 7 | Cn1c(=O)n(CC2CC2)c(=O)c2[nH]c(-c3cnn(Cc4cccc(C(F)(F)F)c4)c3)nc21
5 | 42 | 200 | 781 |  | 18 |  | CCCn1c(=O)c2[nH]c(-c3cnn(Cc4cc(-c5ccc(Cl)cc5)on4)c3)nc2n(CC)c1=O
 | 120 |  |  |  |  |  | CCn1c(=O)c2[nH]c(-c3cn[nH]c3)nc2n(C)c1=O
13 |  |  |  |  | 17 | 4 | CCCn1c(=O)c2[nH]c(-c3cnn(Cc4cccc(F)c4)c3)nc2n(CCC)c1=O
992 |  |  |  |  | 686 | 100 | Cn1c(=O)c2nc(-c3cnn(Cc4cccc(C(F)(F)F)c4)c3)[nH]c2n(C)c1=O
3 | 199 | 617 | 633 |  | 3 |  | CC(C)Cn1c(=O)c2[nH]c(-c3cnn(Cc4cccc(C(F)(F)F)c4)c3)nc2n(C)c1=O
2 | 38 | 76 | 234 |  | 6 |  | CCn1c(=O)n(CC2CC2)c(=O)c2[nH]c(-c3cn[nH]c3)nc21
9 | 31 | 275 | 261 |  | 8 |  | CCCn1c(=O)c2[nH]c(-c3cnn(Cc4ccccc4)c3)nc2n(CC)c1=O
> 18 | 335 | > 6000 | > 5000 |  | > 15 |  | CCCn1c(=O)c2[nH]c(-c3cnn(Cc4noc(-c5ccc(Cl)cc5)n4)c3)nc2n(CC)c1=O
44 |  |  |  |  | 34 | 34 | CCn1c(=O)c2nc(-c3cnn(Cc4cccc(C(F)(F)F)c4)c3)[nH]c2n(CC)c1=O
4 | 49 | 178 | 496 |  | 10 |  | CCCn1c(=O)c2[nH]c(-c3cn[nH]c3)nc2n(CC)c1=O
30 | 19 | 582 | 125 |  | 6 |  | CCCn1c(=O)c2[nH]c(-c3cnn(Cc4ccccc4)c3)nc2n(C)c1=O
